Results reported in ChEMBL document CHEMBL1926569, “Novel (E)-1-(4-methyl-2-(alkylamino)thiazol-5-yl)-3-arylprop-2-en-1-ones as potent antimicrobial agents” (2011).
Converted amounts (≈) assume the structure as drawn.

Legend:
Staphylococcus aureus [1] = test: Antibacterial activity against Staphylococcus aureus ATCC 6538 after 24 hrs by microdilution method; assay type: functional; details: ATCC 6538, 24 h
Procedure, shortened: (§1)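 Broth microdilution in 96-well plates. Bacterial suspensions were adjusted in sterile saline to 1.0 × 10⁵ CFU/ml, prepared daily and kept at 4 °C. Compound was added to LB broth with 1.0 × 10⁴ CFU per well and shaken at 160 rpm for 24 h at […] (so in the source). MIC is the lowest concentration with no visible growth under a binocular microscope. OD655 was also read. Duplicate, repeated three times.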

Bacillus cereus [2] = test: Antibacterial activity against clinical isolate of Bacillus cereus after 24 hrs by microdilution method; assay type: functional; procedure, shortened: as §1
Micrococcus flavus [3] = test: Antibacterial activity against Micrococcus flavus ATCC 10240 after 24 hrs by microdilution method; assay type: functional; details: ATCC 10240, 24 h; procedure, shortened: as §1
Listeria monocytogenes [4] = test: Antibacterial activity against Listeria monocytogenes NCTC 7973 after 24 hrs by microdilution method; assay type: functional; details: NCTC 7973, 24 h; procedure, shortened: as §1
Pseudomonas aeruginosa [5] = test: Antibacterial activity against Pseudomonas aeruginosa ATCC 27853 after 24 hrs by microdilution method; assay type: functional; details: ATCC 27853, 24 h; procedure, shortened: as §1
Salmonella typhimurium [6] = test: Antibacterial activity against Salmonella Typhimurium ATCC 13311 after 24 hrs by microdilution method; assay type: functional, Salmonella enterica subsp. enterica serovar Typhimurium; details: Salmonella enterica, ATCC 13311, 24 h; procedure, shortened: as §1
Escherichia coli [7] = test: Antibacterial activity against Escherichia coli ATCC 35210 after 24 hrs by microdilution method; assay type: functional; details: ATCC 35210, 24 h; procedure, shortened: as §1
Enterococcus faecalis [8] = test: Antibacterial activity against Enterococcus faecalis isolated from human after 24 hrs by microdilution method; assay type: functional; procedure, shortened: as §1
Staphylococcus aureus [9] = test: Antibacterial activity against Staphylococcus aureus ATCC 6538 incubated for 24 hrs followed by serial sub-cultivation for 24 hrs by microdilution method; assay type: functional; details: ATCC 6538, 24 h
Procedure, shortened: (§2)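 MBC: after the 24 h LB broth microdilution (1.0 × 10⁴ CFU per well, 160 rpm), wells were serially sub-cultured into fresh broth plates and incubated a further 24 h. MBC is the lowest concentration with no visible growth, taken as 99.5% killing of the original inoculum. Duplicate, repeated three times.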

Bacillus cereus [10] = test: Antibacterial activity against clinical isolate of Bacillus cereus incubated for 24 hrs followed by serial sub-cultivation for 24 hrs by microdilution; assay type: functional; procedure, shortened: as §2
Micrococcus flavus [11] = test: Antibacterial activity against Micrococcus flavus ATCC 10240 incubated for 24 hrs followed by serial sub-cultivation for 24 hrs by microdilution; assay type: functional; details: ATCC 10240, 24 h; procedure, shortened: as §2
Listeria monocytogenes [12] = test: Antibacterial activity against Listeria monocytogenes NCTC 7973 incubated for 24 hrs followed by serial sub-cultivation for 24 hrs by microdilution; assay type: functional; details: NCTC 7973, 24 h; procedure, shortened: as §2
Pseudomonas aeruginosa [13] = test: Antibacterial activity against Pseudomonas aeruginosa ATCC 27853 incubated for 24 hrs followed by serial sub-cultivation for 24 hrs by microdilution; assay type: functional; details: ATCC 27853, 24 h; procedure, shortened: as §2
Salmonella typhimurium [14] = test: Antibacterial activity against Salmonella Typhimurium ATCC 13311 incubated for 24 hrs followed by serial sub-cultivation for 24 hrs by microdilution; assay type: functional, Salmonella enterica subsp. enterica serovar Typhimurium; details: Salmonella enterica, ATCC 13311, 24 h; procedure, shortened: as §2
Escherichia coli [15] = test: Antibacterial activity against Escherichia coli ATCC 35210 incubated for 24 hrs followed by serial sub-cultivation for 24 hrs by microdilution; assay type: functional; details: ATCC 35210, 24 h; procedure, shortened: as §2
Enterococcus faecalis [16] = test: Antibacterial activity against Enterococcus faecalis isolated from human incubated for 24 hrs followed by serial sub-cultivation for 24 hrs by microdilution; assay type: functional; procedure, shortened: as §2
Aspergillus ochraceus [17] = test: Antifungal activity against Aspergillus ochraceus ATCC 12066 after 72 hrs by serial dilution technique; assay type: functional; details: ATCC 12066, 72 h
Procedure, shortened: (§3)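 Modified microdilution in 96-well plates. Fungi were kept on malt agar at 4 °C. Spores were washed off in sterile 0.85% saline with 0.1% Tween 80. Compounds were dissolved at 1 mg/ml in 5% DMSO with 0.1% Tween 80 and added to malt broth with inoculum. Plates were shaken at 160 rpm for 72 h at 28 °C. Duplicate, repeated three times.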

Aspergillus niger [18] = test: Antifungal activity against Aspergillus niger ATCC 6275 after 72 hrs by serial dilution technique; assay type: functional; details: ATCC 6275, 72 h; procedure, shortened: as §3
Aspergillus flavus [19] = test: Antifungal activity against Aspergillus flavus ATCC 9643 after 72 hrs by serial dilution technique; assay type: functional; details: ATCC 9643, 72 h; procedure, shortened: as §3
Talaromyces funiculosus [20] = test: Antifungal activity against Penicillium funiculosum ATCC 36839 after 72 hrs by serial dilution technique; assay type: functional; details: ATCC 36839, 72 h; procedure, shortened: as §3
Penicillium ochrochloron [21] = test: Antifungal activity against Penicillium ochrochloron ATCC 9112 after 72 hrs by serial dilution technique; assay type: functional; details: ATCC 9112, 72 h; procedure, shortened: as §3
Trichoderma viride [22] = test: Antifungal activity against Trichoderma viride IAM 5061 after 72 hrs by serial dilution technique; assay type: functional; details: IAM 5061, 72 h; procedure, shortened: as §3
Candida albicans [23] = test: Antifungal activity against Candida albicans isolated from human after 72 hrs by serial dilution technique; assay type: functional; procedure, shortened: as §3
Aspergillus ochraceus [24] = test: Antifungal activity against Aspergillus ochraceus ATCC 12066 incubated for 72 hrs followed by serial sub-cultivation for 72 hrs by serial dilution technique; assay type: functional; details: ATCC 12066, 72 h
Procedure, shortened: (§4)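 MFC: material from 72 h malt broth microdilution wells was serially sub-cultured into fresh broth plates and incubated a further 72 h at 28 °C. Fungicidal concentration is taken from growth after sub-culture. Duplicate, repeated three times.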

Aspergillus fumigatus [25] = test: Antifungal activity against Aspergillus fumigatus isolated from human incubated for 72 hrs followed by serial sub-cultivation for 72 hrs by serial dilution technique; assay type: functional; procedure, shortened: as §4
Aspergillus niger [26] = test: Antifungal activity against Aspergillus niger ATCC 6275 incubated for 72 hrs followed by serial sub-cultivation for 72 hrs by serial dilution technique; assay type: functional; details: ATCC 6275, 72 h; procedure, shortened: as §4
Aspergillus flavus [27] = test: Antifungal activity against Aspergillus flavus ATCC 9643 incubated for 72 hrs followed by serial sub-cultivation for 72 hrs by serial dilution technique; assay type: functional; details: ATCC 9643, 72 h; procedure, shortened: as §4
Talaromyces funiculosus [28] = test: Antifungal activity against Penicillium funiculosum ATCC 36839 incubated for 72 hrs followed by serial sub-cultivation for 72 hrs by serial dilution technique; assay type: functional; details: ATCC 36839, 72 h; procedure, shortened: as §4
Penicillium ochrochloron [29] = test: Antifungal activity against Penicillium ochrochloron ATCC 9112 incubated for 72 hrs followed by serial sub-cultivation for 72 hrs by serial dilution technique; assay type: functional; details: ATCC 9112, 72 h; procedure, shortened: as §4
Trichoderma viride [30] = test: Antifungal activity against Trichoderma viride IAM 5061 incubated for 72 hrs followed by serial sub-cultivation for 72 hrs by serial dilution technique; assay type: functional; details: IAM 5061, 72 h; procedure, shortened: as §4
Candida albicans [31] = test: Antifungal activity against Candida albicans isolated from human incubated for 72 hrs followed by serial sub-cultivation for 72 hrs by serial dilution technique; assay type: functional; procedure, shortened: as §4
Pseudomonas aeruginosa [32] = test: Ratio of ampicillin MIC to compound MIC for Pseudomonas aeruginosa ATCC 27853; assay type: functional
Aspergillus ochraceus [33] = test: Ratio of bifonazole to compound for Aspergillus ochraceus ATCC 12066; assay type: functional
Aspergillus niger [34] = test: Ratio of bifonazole to compound for Aspergillus niger ATCC 6275; assay type: functional
Talaromyces funiculosus [35] = test: Ratio of bifonazole to compound for Penicillium funiculosum ATCC 36839; assay type: functional
Penicillium ochrochloron [36] = test: Ratio of bifonazole to compound for Penicillium ochrochloron ATCC 9112; assay type: functional
Trichoderma viride [37] = test: Ratio of bifonazole to compound for Trichoderma viride IAM 5061; assay type: functional
Candida albicans [38] = test: Ratio of bifonazole to compound for Candida albicans isolated from human; assay type: functional
Aspergillus ochraceus [39] = test: Ratio of ketoconazole to compound for Aspergillus ochraceus ATCC 12066; assay type: functional
Aspergillus fumigatus [40] = test: Ratio of ketoconazole to compound for Aspergillus fumigatus isolated from human; assay type: functional
Penicillium ochrochloron [41] = test: Ratio of ketoconazole to compound for Penicillium ochrochloron ATCC 9112; assay type: functional
Candida albicans [42] = test: Ratio of ketoconazole to compound for Candida albicans isolated from human; assay type: functional
Aspergillus ochraceus [43] = test: Antifungal activity against Aspergillus ochraceus after 72 hrs by serial dilution technique

Q: CCNc1nc(C)c(C(=O)/C=C/c2cccc(Cl)c2)s1 was tested. Which MIC (Staphylococcus aureus [1]) did it give?
A: The MIC was 98 µM (≈ 30.1 µg/mL).

Q: And the MIC (Bacillus cereus [2])?
A: Its MIC is 49.1 µM (≈ 15.1 µg/mL).

Q: And the MIC (Micrococcus flavus [3])?
A: The MIC was 32.7 µM (≈ 10 µg/mL).

Q: What about the MIC (Listeria monocytogenes [4]) of the same molecule?
A: Its MIC is 98 µM (≈ 30.1 µg/mL).

Q: What about the MIC (Pseudomonas aeruginosa [5]) of the same molecule?
A: The MIC was 65.3 µM (≈ 20 µg/mL).

Q: What about the MIC (Salmonella typhimurium [6]) of the same molecule?
A: Its MIC is 49.1 µM (≈ 15.1 µg/mL).

Q: What about the MIC (Escherichia coli [7]) of the same molecule?
A: Its MIC is 49.1 µM (≈ 15.1 µg/mL).

Q: What about the MIC (Enterococcus faecalis [8]) of the same molecule?
A: The MIC was 49.1 µM (≈ 15.1 µg/mL).

Q: And the MBC (Staphylococcus aureus [9])?
A: Its MBC is 98 µM (≈ 30.1 µg/mL).

Q: What about the MBC (Bacillus cereus [10]) of the same molecule?
A: Its MBC is 65.3 µM (≈ 20 µg/mL).

Q: And the MBC (Micrococcus flavus [11])?
A: The MBC was 81.7 µM (≈ 25.1 µg/mL).

Q: And the MBC (Listeria monocytogenes [12])?
A: Its MBC is 114 µM (≈ 35.1 µg/mL).

Q: What about the MBC (Pseudomonas aeruginosa [13]) of the same molecule?
A: The MBC was 81.7 µM (≈ 25.1 µg/mL).

Q: And the MBC (Salmonella typhimurium [14])?
A: Its MBC is 65.3 µM (≈ 20 µg/mL).

Q: What about the MBC (Escherichia coli [15]) of the same molecule?
A: The MBC was 65.3 µM (≈ 20 µg/mL).

Q: What about the MBC (Enterococcus faecalis [16]) of the same molecule?
A: Its MBC is 65.3 µM (≈ 20 µg/mL).

Q: And the MIC (Aspergillus ochraceus [17])?
A: Its MIC is 65.3 µM (≈ 20 µg/mL).

Q: And the MIC (Aspergillus niger [18])?
A: Its MIC is 65.3 µM (≈ 20 µg/mL).

Q: And the MIC (Aspergillus flavus [19])?
A: The MIC was 65.3 µM (≈ 20 µg/mL).

Q: And the MIC (Talaromyces funiculosus [20])?
A: The MIC was 32.7 µM (≈ 10 µg/mL).

Q: And the MIC (Penicillium ochrochloron [21])?
A: Its MIC is 65.3 µM (≈ 20 µg/mL).

Q: What about the MIC (Trichoderma viride [22]) of the same molecule?
A: Its MIC is 32.7 µM (≈ 10 µg/mL).

Q: And the MIC (Candida albicans [23])?
A: The MIC was 32.7 µM (≈ 10 µg/mL).

Q: And the MFC (Aspergillus ochraceus [24])?
A: The MFC was 81.7 µM (≈ 25.1 µg/mL).

Q: And the MFC (Aspergillus fumigatus [25])?
A: Its MFC is 65.3 µM (≈ 20 µg/mL).

Q: And the MFC (Aspergillus niger [26])?
A: The MFC was 81.7 µM (≈ 25.1 µg/mL).

Q: And the MFC (Aspergillus flavus [27])?
A: Its MFC is 81.7 µM (≈ 25.1 µg/mL).

Q: And the MFC (Talaromyces funiculosus [28])?
A: The MFC was 65.3 µM (≈ 20 µg/mL).

Q: And the MFC (Penicillium ochrochloron [29])?
A: The MFC was 81.7 µM (≈ 25.1 µg/mL).

Q: And the MFC (Trichoderma viride [30])?
A: The MFC was 65.3 µM (≈ 20 µg/mL).

Q: And the MFC (Candida albicans [31])?
A: The MFC was 65.3 µM (≈ 20 µg/mL).

Q: And the Ratio (Pseudomonas aeruginosa [32])?
A: Its Ratio is 10.

Q: And the Ratio (Aspergillus ochraceus [33])?
A: Its Ratio is 10.

Q: And the Ratio (Aspergillus niger [34])?
A: Its Ratio is 10.

Q: What about the Ratio (Talaromyces funiculosus [35]) of the same molecule?
A: Its Ratio is 10.

Q: And the Ratio (Penicillium ochrochloron [36])?
A: Its Ratio is 10.

Q: And the Ratio (Trichoderma viride [37])?
A: Its Ratio is 10.

Q: And the Ratio (Candida albicans [38])?
A: The Ratio was 10.

Q: And the Ratio (Aspergillus ochraceus [39])?
A: The Ratio was 10.

Q: And the Ratio (Aspergillus fumigatus [40])?
A: The Ratio was 10.

Q: What about the Ratio (Penicillium ochrochloron [41]) of the same molecule?
A: The Ratio was 10.

Q: And the Ratio (Candida albicans [42])?
A: Its Ratio is 10.

Q: And the MIC (Aspergillus ochraceus [43])?
A: The MIC was 32.7 µM (≈ 10 µg/mL).
